Assay outcomes (PubChem BioAssay)
m-calpain inh = inhibitors of pig calpain II | AID 1236 | actives 0.37% (n = 220,000) | inhibition, % at 16 µM | purified calpain II, fluorogenic peptide substrate, 30 min;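 active = inhibition above about 50%, limit read from the data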
PMI act = phosphomannose isomerase (human) activation. P34949. actives 0.005% (n = 190,000). purified human PMI, coupled resazurin fluorescence, 20 min; stronger effect = higher value; 1 = vehicle control, 0 substrate-free wells. activation factor at 20 µM;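 active = activation factor of 2 or more at 20 µM, relative to plate controls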
Rad51 HR inh = blocks human Rad51 in homologous recombination; hRad51 DNA strand exchange, fluorescence dequenching; Q06609; AID 1385; actives 0.085% (n = 200,000); inhibition, % at 10 µM;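 active = inhibition above 40% at the single screening dose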;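 also: 0% = DMSO control wells and 100% = blanks with heterologous ssDNA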
Target sequence (Q06609 whole entry, looked up): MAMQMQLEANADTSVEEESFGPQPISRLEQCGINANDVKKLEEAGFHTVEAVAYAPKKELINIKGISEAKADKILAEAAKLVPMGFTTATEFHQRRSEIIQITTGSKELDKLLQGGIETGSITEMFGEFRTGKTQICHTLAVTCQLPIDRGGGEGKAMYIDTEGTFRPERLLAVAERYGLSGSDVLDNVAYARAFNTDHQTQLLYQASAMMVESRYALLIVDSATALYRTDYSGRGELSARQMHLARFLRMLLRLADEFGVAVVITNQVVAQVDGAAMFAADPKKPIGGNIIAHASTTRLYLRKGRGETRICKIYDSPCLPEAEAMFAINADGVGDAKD
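Material: hRad51 filaments on single-stranded DNA; Reagent: Donor/quencher-labelled 47-bp dsDNA substrate; Compound: 10 µM final, single point; Schedule: 37 °C 15-min filament assembly, 30-min compound preincubation, 15-min exchange; Technique: FRET fluorescence, excitation 485 nm, emission 520 nm; Benchmarks: control wells and blank wells on each plate.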
PMI act satM6P = PMI (human) activation, high substrate. activation factor at 20 µM. coupled PMI enzyme assay, resazurin fluorescence, 20 min; stronger effect = higher value; 1 = untreated enzyme, 0 = substrate-free blank. actives 0.34% (n = 190,000);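 active = activation factor of 2 or more at 20 µM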
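Test system: human phosphomannose isomerase with PGI, G6PDH, diaphorase coupling enzymes; Amount: PMI at 15 ng/mL final; Reagent: Mannose-6-phosphate 1.0 mM (near-saturating) plus 0.22 mM NADP+; Timing: 20 min, room temperature; Technique: resorufin fluorescence at Ex 544/Em 590 nm; Dosing: 20 µM single dose.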
L major viab = Leishmania major promastigote growth inhibition; actives 9% (n = 200,000); inhibition, % at 10 µM; Leishmania major promastigotes, resazurin fluorescence viability; in the data active = inhibition above about 50%;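 also: promastigotes grown with compound for 44 hours at 28 °C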
WT yeast gro inh = growth inhibition of WT yeast, mitochondrial fusion screen | mitochondrial fusion phenotypic screen, WT strain | inhibition, % at 10 µM | actives 2.1% (n = 190,000) | AID 1362; in the data active = inhibition above about 58%; tested in S. cerevisiae
An asterisk follows results filed as active; i = inactive; . = no result shown. Rows were chosen to be rich in hits. Some 9.8% of all compounds tested hit in one or more screens of this group.

SMILES	m-calpain inh	PMI act	Rad51 HR inh	PMI act satM6P	L major viab	WT yeast gro inh
COc1ccc(CN2C(=O)c3ccccc3C2C(=O)NC2CCCC(C)C2C)c(OC)c1 (stereo not drawn)	-69.0	1.1	6.2	1.1	27.7	31.9
Cc1csc(N/N=C\c2cccnc2)n1	-15.7	0.7	18.2	0.7	7.3	5.2
COc1ccccc1NS(=O)(=O)c1cccc(NC(=O)Nc2ccccc2)c1	19.1	0.7	-8.7	0.9	99.3*	-3.0
COc1ccc(N(CC(=O)NCc2ccc(Cl)cc2)S(=O)(=O)c2ccccc2[N+](=O)[O-])c(OC)c1	-11.8	0.8	-8.0	0.8	40.3	6.0
N#C/C(=N\Nc1ccc(F)cc1)C(=N)N1CCCCC1	-8.2	1	-5.7	1	77.6*	11.9
COc1ccc(Cl)cc1C(=O)CSc1nnnn1C1CCCCC1	10.5	0.8	5.8	0.9	8.7	72.3*
Cc1c(Cl)cccc1Nc1nc(N)nc(CN2CCCCCC2)n1	25.6	0.9	-1.7	0.9	81.3*	-4.3
COc1cc(C)ccc1OCCCCN1CC(C)OC(C)C1 (stereo not drawn)	-41.6	1	3.3	1.1	96.9*	4.0
CCOc1cc(/C=N/n2cnnc2)ccc1OS(=O)(=O)c1ccccc1	62.6*	1	7.5	1	68.8*	-1.3
Cc1ccc(OCC(=O)Nc2ccc3c(c2)OC(F)(F)O3)c([N+](=O)[O-])n1	3.9	0.9	.	1	0.4	11.3
Cc1ccc(N2C(=O)C3C4C=CC(CNC(=S)N5CCN(c6ccccn6)CC5)(O4)C3C2=O)cc1 (stereo not drawn)	-16.0	1.2	3.0	1.3	3.5	21.6
CC(=O)NC1(c2nnnn2CCOC(=O)Nc2ccc(Cl)cc2)CCCC1	10.8	1	-1.8	1	-5.4	15.3
CCOC(=O)C(=NC(C)(C)C)NNc1cc(Cl)ccc1Cl	-0.8	1.2	17.1	1.5	-3.1	53.1
Cc1cc(N2CCN(C)CC2)nc2ccc(NC(=S)NCCCN3CCc4ccccc4C3)cc12	-81.1	0.7	4.5	0.4	100.4*	9.7
CC(c1ccccc1)C1CC(=O)N(Cc2ccccc2)C1=O (stereo not drawn)	-16.7	0.9	1.8	1	-6.4	-11.3
c1ccc(COc2ccc(CNCc3cccnc3)cc2)cc1	21.9	1.1	-10.7	1.1	99.0*	44.3
Cc1ccc(-c2ccc(/C=N/n3cnnc3)o2)cc1	8.2	.	-2.1	.	.	.
CC(/C=N/n1c(-c2cc(C)[nH]n2)n[nH]c1=S)=C\c1ccccc1	9.2	0.8	0.0	0.9	4.2	-23.6
CN1CCc2c(C#N)c(N3CCCCC3)nc(NCc3ccccc3)c2C1	-202.1	0.7	-2.2	0.5	78.4*	1.5
Cc1sc2c3ccsc3ccc2[n+]1C	-50.6	1	3.0	1.3	1.1	24.6
Cc1ccc(CNCc2cccnc2)s1	-14.4	1	-5.9	1	66.1*	-23.4
CCn1c(=O)c(C(=O)Nc2nc3ccccc3[nH]2)c(O)c2ccccc21	-83.7	1	1.2	1	32.6	83.9*
Cc1ccc(NCC(=O)N/N=C/c2cc3ccccc3nc2Cl)cc1	-28.2	0.6	.	0.4	83.7*	67.9*
CC(C)OP(=O)(OC(C)C)C(O)c1ccc(N(C)C)cc1 (stereo not drawn)	16.0	.	.	.	.	.
COCc1cc(C)nc2sc(C(=O)NCCO)c(-n3cccc3)c12	-17.2	1.2	44.8*	1.1	6.0	3.2
SMILES	m-calpain inh	PMI act	Rad51 HR inh	PMI act satM6P	L major viab	WT yeast gro inh
Cc1cc(Br)ccc1OCCCCNCCO	-32.8	1	5.1	1.1	85.6*	6.3
O=C(O)COc1ccccc1/C=N/NC(=O)c1cc2ccccc2cc1O	-6.1	.	18.2	.	.	.
CC1(c2nnc(-c3cccc(Cl)c3)o2)CC(c2ccc(Br)cc2)=NO1 (stereo not drawn)	.	.	8.0	.	.	.
O=C(CCN1CCOCC1)c1ccc2c(c1)OCCO2	-13.0	0.7	-2.9	0.7	100.5*	-1.5
CNC(=O)c1[nH]cnc1C(=O)Nc1ccc(Cl)cc1	-5.9	.	17.1	.	.	.
c1ccc(CSc2ncccn2)cc1	-11.3	0.9	6.4	0.9	-3.8	10.6
COc1cc(NC(=O)C2CCCO2)c(OC)cc1NC(=O)c1ccccc1 (stereo not drawn)	-29.7	0.9	8.1	0.9	83.3*	28.2
CCCNC(=O)NC(=O)COc1ccc2oc3ccccc3c2c1	-18.3	1	2.9	1	5.9	22.8
Cc1cc(C(C)(C)C)oc1C(=O)N(CC(=O)NC1CCCC1)Cc1ccccc1Cl	50.5*	0.8	-1.0	0.8	25.7	63.9*
Cn1c(=O)[nH]c(=O)c2c1nc(SCCN1CCCCC1)n2CCCc1ccccc1	34.1	1	-1.0	1	98.1*	18.5
CN(C)Cc1c(O)ccc2occ(C(=O)c3ccccc3)c12	14.6	0.9	-2.1	1	9.4	19.6
COc1cc(OC)c(OC)cc1/C=C/C(=O)c1ccc(NS(=O)(=O)c2ccc(C)cc2)cc1	-55.5	0.8	-30.9	0.6	61.5*	4.2
CC1CCCC(NC(=O)COC(=O)Cc2ccsc2)C1C (stereo not drawn)	-3.0	1	-6.5	1	-7.2	10.4
C[n+]1ccc(/C=C/c2ccccc2O)c2ccccc21	1.1	0.9	.	0.9	98.8*	64.6*
CC(/C=N/n1c(C2CCCCC2)n[nH]c1=S)=C\c1ccccc1	25.2	0.9	-6.2	0.9	-5.9	89.1*
Cc1ccc2nc(-c3ccccn3)c(NC3CCCC3)n2c1	-20.5	1	-25.6	0.8	100.1*	73.7*
COc1cc(NC(=O)C2CCCO2)c(OC)cc1Cl (stereo not drawn)	-5.5	1	-2.0	1	-4.9	-7.5
Cc1cccc(C)c1Nc1c(-c2ccsc2)nc2ncccn12	18.5	1	-4.5	1	80.2*	12.9
O=C(NNC(=O)c1cc(O)c(O)c(O)c1)NC1CCCCC1	-10.7	0.5	2.7	0.9	91.7*	-1.4
CC(=O)c1cccc(NC(=O)C(OC(=O)c2cccc(S(=O)(=O)N(C)c3ccccc3)c2)c2ccccc2)c1 (stereo not drawn)	9.7	0.9	-8.2	1	95.8*	-5.2
CCn1ccnc1CN1CCc2c([nH]c3ccccc23)C1C1CCCCC1 (stereo not drawn)	-34.0	.	11.4	.	39.5	65.1*
Cc1ccnc(NC(c2cccnc2)c2ccc3cccnc3c2O)c1 (stereo not drawn)	8.6	0.8	-10.1	0.8	97.6*	-9.5
COC(=O)CN1C(c2ccc(OC)cc2)=Nc2ccc(Cl)cc2C1c1ccccc1 (stereo not drawn)	28.8	0.8	18.9	0.9	44.8	57.9
CC(=O)Nc1c(N)c2ccccc2oc1=O	-8.0	1.1	.	1.1	-3.7	-2.4
